For 16 compounds, IC50 and pIC50 results are on record in ChEMBL document CHEMBL4325879, “Optimization of substituted cinnamic acyl sulfonamide derivatives as tubulin polymerization inhibitors with anticancer activity” (Bioorg Med Chem Lett, 2018).

The target of one test is Tubulin (Bos taurus, UniProt Q6B856+Q862L2+Q862F3). Briefly: Inhibition of bovine brain tubulin polymerization after 20 mins in presence of GTP by spectrophotometric analysis.
A further test concerns MCF7. Briefly: Antiproliferative activity against human MCF7 cells after 48 hrs by MTT assay. The test is classed as functional, cell-based. The following applies: MCF7, 48 h. Summed up: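 MCF-7 human breast cancer cells exposed to compounds for 48 h. Cytotoxicity read by MTT assay. IC50 taken as the concentration giving 50% inhibition of cell growth.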
For orientation: Tetrazolium dyes change colour on reduction, which living cells bring about.

Each structure is given as a SMILES string. Converted amounts (≈) assume the structure as drawn.

As a reminder, the IC50 is the concentration that gives 50% inhibition. Broadly, the pIC50 is the IC50 on a negative log10 scale, so that one unit is a factor of ten. Turning to `O=C(/C=C/c1ccc2c(c1)OCO2)NS(=O)(=O)c1ccc(F)cc1`, on Tubulin, the IC50 amounted to 76.9 µM and the pIC50 came to 4.114. In addition, half-maximal inhibition in the test on MCF7 (IC50) required 74 µg/mL (≈ 212 µM).
For `O=C(/C=C/c1ccc2c(c1)OCO2)NS(=O)(=O)c1ccc(Br)cc1`, in that order: 51.59 µM, 4.288 and 89 µg/mL (≈ 217 µM).
In the case of `O=C(/C=C/c1ccc2c(c1)OCCO2)NS(=O)(=O)c1ccc(Cl)cc1`, on Tubulin, the IC50 was determined as 87.92 µM and the pIC50 came to 4.056. In the test on MCF7, this compound registered an IC50 of 51.3 µg/mL (≈ 135 µM).
As to `Cc1ccc(S(=O)(=O)NC(=O)/C=C/c2ccc3c(c2)OCO3)cc1`, at Tubulin, the IC50 stood at 40.85 µM and the pIC50 is listed as 4.389. In the test on MCF7, the IC50 worked out at 48.9 µg/mL (≈ 142 µM).
For `O=C(/C=C/c1ccc2c(c1)OCO2)NS(=O)(=O)c1ccc(Cl)cc1`, in that order: 94.72 µM, 4.024 and 47.3 µg/mL (≈ 129 µM).
Take `O=C(/C=C/c1ccc2c(c1)OCCCO2)NS(=O)(=O)c1ccc(Br)cc1`: the IC50 was greater than 100 µM on Tubulin and greater than 100 µg/mL in the test on MCF7.
Turning to `Cc1ccc(S(=O)(=O)NC(=O)/C=C/c2ccc3c(c2)OCCO3)cc1`, at Tubulin, the IC50 was found to be 93.33 µM and the pIC50 was found to be 4.03. The compound also yielded an IC50 with MCF7 greater than 100 µg/mL.
Turning to `Cc1ccc(S(=O)(=O)NC(=O)/C=C/c2ccc3c(c2)OCCCO3)cc1`, the IC50 at Tubulin was greater than 100 µM; in the test with MCF7, greater than 100 µg/mL.
On to `O=C(/C=C/c1ccc2c(c1)OCCO2)NS(=O)(=O)c1ccccc1`, for which, on Tubulin, the IC50 came to 5.47 µM and the pIC50 worked out at 5.262. Besides, the IC50 in the test on MCF7 was determined as 2.16 µg/mL (≈ 6.25 µM).
For `O=C(/C=C/c1ccc2c(c1)OCCCO2)NS(=O)(=O)c1ccccc1`, the figures for the IC50 at Tubulin and with MCF7 were 49.01 µM and 53.9 µg/mL (≈ 150 µM), respectively. The pIC50 at Tubulin is recorded as 4.31.
For `O=C(/C=C/c1ccc2c(c1)OCO2)NS(=O)(=O)c1ccccc1`, in that order: 0.88 µM, 0.17 µg/mL (≈ 0.513 µM) and 6.056.
As for `O=C(/C=C/c1ccc2c(c1)OCCO2)NS(=O)(=O)c1ccc(Br)cc1`, the figures for the IC50 on Tubulin and with MCF7 were greater than 100 µM and greater than 100 µg/mL, respectively.
In the case of `O=C(/C=C/c1ccc2c(c1)OCCCO2)NS(=O)(=O)c1ccc(F)cc1`, the IC50 is greater than 100 µM on Tubulin and greater than 100 µg/mL with MCF7.
Take `COc1cc2c(c(OC)c1OC)-c1ccc(OC)c(=O)cc1[C@@H](NC(C)=O)CC2` [COLCHICINE]: 0.33 µg/mL (≈ 0.826 µM) corresponded to half-maximal inhibition in the test on MCF7 (IC50).
Turning to `O=C(/C=C/c1ccc2c(c1)OCCCO2)NS(=O)(=O)c1ccc(Cl)cc1`, the IC50 at Tubulin was greater than 100 µM; with MCF7, greater than 100 µg/mL.
On to `O=C(/C=C/c1ccc2c(c1)OCCO2)NS(=O)(=O)c1ccc(F)cc1`, for which, at Tubulin, the IC50 was found to be 27.46 µM and the pIC50 is reported as 4.562. Inhibition in the test on MCF7 was half-maximal at 52.1 µg/mL (≈ 143 µM) (IC50).
